Assay results from different studies.
Each line is one published result; the experiments were not run side by side.
CHRM1: Muscarinic acetylcholine receptor M1 (CHRM1, Homo sapiens, UniProt P11229)
LNPEP: Leucyl-cystinyl aminopeptidase (LNPEP, Homo sapiens, UniProt Q9UIQ6)
SLCO1B1: Solute carrier organic anion transporter family member 1B1 (SLCO1B1, Homo sapiens, UniProt Q9Y6L6)
Cruzipain: Cruzipain (Trypanosoma cruzi, UniProt P25779)
MMP13: Collagenase 3 (MMP13, Homo sapiens, UniProt P45452)

For CCn1c(-c2nc3cc(C(=O)N4CCC[C@@H](N)C4)cc(OC)c3n2C)cc2cccnc21, the IC50 was 63100 nM (CHRM1; calcium signal, antagonist, fluorescence).
CCC1CN(C(=O)NCC(F)(F)F)CC1N(C)c1ncnc2[nH]ccc12 (centres unmarked) gave an IC50 of 930 nM (Tyrosine-protein kinase JAK1 (JAK1, Homo sapiens, UniProt P23458); enzyme activity, inhibitor, ADP detection).
With Cc1ncsc1-c1ccc(CNC(=O)[C@@H]2C[C@H](O)CN2C(=O)[C@@H](NC(=O)C2(F)CC2)C(C)(C)C)c(OCCOc2ccc(CN3CCN(c4cc(-c5ccccc5O)nnc4N)CC3)cc2)c1 the IC50 was 510 nM (Protein polybromo-1, bromodomain (PBRM1, Homo sapiens, UniProt Q86U86); cell-free assay, TR-FRET).
O=S(=O)(Nc1cccc(-c2nnn[nH]2)c1)c1cc(C(F)(F)F)ccc1C(F)(F)F gave an IC50 of 800 nM (LNPEP; enzyme activity, inhibitor, fluorescence).
With C[C@]12CC[C@@H]3c4ccc(OS(=O)(=O)O)cc4CC[C@H]3[C@@H]1CCC2=O the IC50 was 60 nM (SLCO1B1; transporter uptake, inhibitor, fluorescence; CHO; 30 min, pH 7.4).
O=S(=O)(Nc1cccc(-c2nnn[nH]2)c1)c1cc2ccccc2s1 gave an IC50 of 5900 nM (LNPEP; enzyme activity, inhibitor, fluorescence).
Clc1ccc2[nH]c3c(NCCCN4CCOCC4)ncnc3c2c1 has an IC50 of 13000 nM (Cruzipain; enzyme activity, inhibitor).
Oc1ccc(/C=C/c2cc(O)cc(O)c2)cc1 has an IC50 of 11200 nM (SLCO1B1; transporter uptake, inhibitor, fluorescence; CHO; 30 min, pH 7.4).
With c1ccc(/C(=N\Nc2nc3ccccc3s2)c2ccccn2)cc1 the IC50 was 13000 nM (E3 ubiquitin-protein ligase Mdm2 (MDM2, Homo sapiens, UniProt Q00987); protein-protein interaction, inhibitor).
The IC50 of C[N+]1(C)CCC(OC(=O)C(c2ccccc2)c2ccccc2)CC1 is reported as 3.64 nM (CHRM1; ligand displacement, radioligand).
O=C(N[C@@H](Cc1ccccc1)C(=O)c1noc(-c2ccccc2)n1)[C@H](Cc1ccccc1)NC(=O)N1CCOCC1 gave an IC50 of 200 nM (Papain (Carica papaya, UniProt P00784); enzyme activity, inhibitor; pH 6.5, with preincubation).
The IC50 of O=S(=O)(Nc1cccc(-c2nnn[nH]2)c1)c1cc(Br)c(Cl)s1 is reported as 1100 nM (LNPEP; enzyme activity, inhibitor, fluorescence).
The IC50 of CCNC(=O)c1nc(-c2ccc3[nH]c(-c4nc(C)no4)cc3c2)c(C)[nH]1 is reported as 11 nM (MMP13; enzyme activity, inhibitor, FRET).
With NC(=O)c1ccc[n+]([C@@H]2O[C@H](COP(=O)([O-])OP(=O)(O)OC[C@H]3O[C@@H](n4cnc5c(N)ncnc54)[C@H](O)[C@@H]3O)[C@@H](O)[C@H]2O)c1 the IC50 was 377000 nM (Protein mono-ADP-ribosyltransferase PARP8 (Homo sapiens, UniProt Q8N3A8); enzyme activity, inhibitor).
The IC50 of Cc1noc(-c2cc3cc(-c4nc(C(N)=O)[nH]c4C)ccc3[nH]2)n1 is reported as 16 nM (MMP13; enzyme activity, inhibitor, FRET).
O=S(=O)(Nc1cccc(-c2nnn[nH]2)c1)c1cc(C(F)(F)F)cc(C(F)(F)F)c1 gave an IC50 of 4100 nM (LNPEP; enzyme activity, inhibitor, fluorescence).
CCn1ncc2c1-c1cnc(N)c(c1)O[C@H](C)c1cc(F)ccc1-c1nn(C)nc1C2 has an IC50 of 1140 nM (Insulin receptor (INSR, Homo sapiens, UniProt P06213); enzyme activity, inhibitor, radiometric).
For O=C(COc1ccc(Cl)cc1)N1CCN(Cc2ccc3c(c2)OCO3)CC1, the IC50 was 34500 nM (SLCO1B1; transporter uptake, inhibitor, fluorescence; CHO; 30 min, pH 7.4).
The IC50 of CN(C)CC#Cc1ccc2[nH]c3c(c2c1)-c1nc(N)ncc1CCC3 is reported as > 10000 nM (Dual serine/threonine and tyrosine protein kinase (DSTYK, Homo sapiens, UniProt Q6XUX3); enzyme activity, inhibitor, radiometric).
For CC/C=C\C/C=C\C/C=C\C/C=C\C/C=C\CCCC(=O)O, the IC50 was 39200 nM (DNA polymerase delta catalytic subunit (POLD1, Homo sapiens, UniProt P28340); enzyme activity, inhibitor).
The IC50 of Cc1noc(-c2cc3cc(-c4nc(C(=O)NCc5cccnc5)[nH]c4C)ccc3[nH]2)n1 is reported as 0.64 nM (MMP13; enzyme activity, inhibitor, FRET).
COc1ccc(NC(=O)COC(=O)C(CC(C)C)N2C(=O)C3CC=CCC3C2=O)cc1Cl (centres unmarked) has an IC50 of 900 nM (Cruzipain; enzyme activity, inhibitor, fluorescence).
With CCCC[C@H](NC(=O)[C@H](C)c1c(C)[nH]c2ccc(O)cc12)c1ncc(-c2cc3ccccc3nc2OC)[nH]1 the IC50 was 100 nM (Histone deacetylase 11 (HDAC11, Homo sapiens, UniProt Q96DB2); enzyme activity, inhibitor).
